Drawing on ChEMBL document CHEMBL1148191, “2-Hydroxymethyl-3,4-dihydroxy-6-methyl-pyrrolidine (6-deoxy-DMDP), an alkaloid beta-mannosidase inhibitor from seeds of Angylocalyx pynaertii” (J Nat Prod, 1993), this text covers Activity and inhibition for five compounds.

One assay relates to Canavalia ensiformis. Nature of the assay: Inhibition of jack beans alpha-mannosidase. In a few lines: (§1)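 Commercial arylglycosidases, with α-L-fucosidase from bovine kidney. Activity was measured colorimetrically as p-nitrophenol released from the matching p-nitrophenyl glycoside substrate.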
Another assay has as its system Saccharomyces cerevisiae. Nature of the assay: Inhibition of yeast alpha-glucosidase. An outline of the steps:
as §1

The next assay deals with Prunus dulcis. Nature of the assay: Inhibition of almonds beta-glucosidase. An outline of the steps:
as §1

The next assay has as its system Aspergillus niger. The experiment in a line: Inhibition of Aspergillus niger alpha-galactosidase. An outline of the steps: as §1
In assay [1] the target is T1, Beta-mannosidase A (Aspergillus niger) (UniProt Q9UUZ3).
T1 sequence (whole entry): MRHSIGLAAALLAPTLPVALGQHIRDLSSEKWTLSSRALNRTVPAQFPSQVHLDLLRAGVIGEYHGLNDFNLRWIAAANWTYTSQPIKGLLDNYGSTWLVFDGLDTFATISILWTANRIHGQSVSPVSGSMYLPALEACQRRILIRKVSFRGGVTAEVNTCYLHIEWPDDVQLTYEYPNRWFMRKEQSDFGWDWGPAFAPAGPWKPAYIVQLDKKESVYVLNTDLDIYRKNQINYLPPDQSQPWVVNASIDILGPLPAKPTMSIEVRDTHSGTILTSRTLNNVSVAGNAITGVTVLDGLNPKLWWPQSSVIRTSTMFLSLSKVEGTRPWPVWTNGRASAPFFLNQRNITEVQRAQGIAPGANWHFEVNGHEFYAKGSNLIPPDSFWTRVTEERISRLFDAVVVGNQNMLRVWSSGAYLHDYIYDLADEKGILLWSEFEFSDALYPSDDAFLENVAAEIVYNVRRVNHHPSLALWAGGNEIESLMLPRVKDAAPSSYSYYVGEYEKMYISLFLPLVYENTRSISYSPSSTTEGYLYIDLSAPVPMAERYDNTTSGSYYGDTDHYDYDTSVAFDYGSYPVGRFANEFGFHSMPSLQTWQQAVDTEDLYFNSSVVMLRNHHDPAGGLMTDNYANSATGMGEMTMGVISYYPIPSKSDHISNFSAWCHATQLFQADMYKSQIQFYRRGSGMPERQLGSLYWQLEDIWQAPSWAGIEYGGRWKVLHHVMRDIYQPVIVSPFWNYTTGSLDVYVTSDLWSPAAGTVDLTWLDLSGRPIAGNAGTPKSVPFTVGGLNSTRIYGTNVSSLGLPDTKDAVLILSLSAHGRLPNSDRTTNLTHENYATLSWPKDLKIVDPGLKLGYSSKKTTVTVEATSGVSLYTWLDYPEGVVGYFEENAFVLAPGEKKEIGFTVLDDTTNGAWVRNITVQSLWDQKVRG
Nature of the assay: Inhibition of Aspergillus niger beta-mannosidase at 380 uM. An outline of the steps: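 β-Mannosidase was purified from Aspergillus niger. Activity was read colorimetrically as p-nitrophenol release from the p-nitrophenyl glycoside substrate, expressed relative to untreated enzyme over a range of inhibitor concentrations. Kinetics were analysed by Lineweaver-Burk plot.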

For assay [2], the target named is T2, Beta-galactosidase (Bos taurus) (UniProt Q58D55).
T2 sequence (whole entry): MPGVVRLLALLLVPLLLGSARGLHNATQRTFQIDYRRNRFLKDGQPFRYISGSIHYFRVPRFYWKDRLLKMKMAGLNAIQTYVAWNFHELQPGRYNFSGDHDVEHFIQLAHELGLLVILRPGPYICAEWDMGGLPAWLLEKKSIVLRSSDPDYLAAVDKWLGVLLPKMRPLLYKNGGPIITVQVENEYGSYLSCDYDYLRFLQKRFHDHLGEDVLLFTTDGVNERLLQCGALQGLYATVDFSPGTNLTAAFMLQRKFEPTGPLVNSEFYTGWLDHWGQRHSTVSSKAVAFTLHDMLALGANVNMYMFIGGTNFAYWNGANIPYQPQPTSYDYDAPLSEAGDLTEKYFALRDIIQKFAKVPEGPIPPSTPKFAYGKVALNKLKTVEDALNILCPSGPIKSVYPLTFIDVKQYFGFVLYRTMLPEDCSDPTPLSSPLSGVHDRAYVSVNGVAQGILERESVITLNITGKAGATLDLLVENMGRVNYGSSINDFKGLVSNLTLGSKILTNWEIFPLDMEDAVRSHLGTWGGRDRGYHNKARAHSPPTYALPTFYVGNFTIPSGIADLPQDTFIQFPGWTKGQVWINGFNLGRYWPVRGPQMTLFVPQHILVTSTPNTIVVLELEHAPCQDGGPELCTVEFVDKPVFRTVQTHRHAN
The experiment in a line: Inhibition of bovine liver beta-galactosidase. An outline of the steps: as §1

Assay [3] deals with T3, Exo-1,4-beta-xylosidase xlnD (Aspergillus niger) (UniProt O00089).
T3 sequence (whole entry): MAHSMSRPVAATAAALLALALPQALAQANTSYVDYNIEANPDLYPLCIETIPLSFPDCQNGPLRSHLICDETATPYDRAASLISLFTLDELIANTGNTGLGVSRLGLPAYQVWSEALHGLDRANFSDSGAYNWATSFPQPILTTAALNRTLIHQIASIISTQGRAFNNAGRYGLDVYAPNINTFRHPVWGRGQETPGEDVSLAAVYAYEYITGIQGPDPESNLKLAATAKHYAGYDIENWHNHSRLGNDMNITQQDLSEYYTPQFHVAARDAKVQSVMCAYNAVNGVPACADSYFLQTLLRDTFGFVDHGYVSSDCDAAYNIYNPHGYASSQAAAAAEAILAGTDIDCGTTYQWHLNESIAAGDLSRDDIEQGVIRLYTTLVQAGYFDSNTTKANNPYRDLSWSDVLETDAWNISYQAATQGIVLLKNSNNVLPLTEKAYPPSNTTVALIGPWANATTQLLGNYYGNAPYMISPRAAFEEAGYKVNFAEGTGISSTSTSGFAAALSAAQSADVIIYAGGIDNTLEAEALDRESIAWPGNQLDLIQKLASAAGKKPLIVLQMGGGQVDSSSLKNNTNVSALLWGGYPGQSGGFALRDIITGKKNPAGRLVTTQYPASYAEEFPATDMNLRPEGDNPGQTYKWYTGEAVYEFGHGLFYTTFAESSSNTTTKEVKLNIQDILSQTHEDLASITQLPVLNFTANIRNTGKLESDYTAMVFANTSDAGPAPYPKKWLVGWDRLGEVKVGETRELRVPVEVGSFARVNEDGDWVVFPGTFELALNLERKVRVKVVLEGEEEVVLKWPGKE
The experiment in a line: Inhibition of Aspergillus niger beta-xylosidase. In a few lines:
as §1

Calls of active or inactive are those of the source. The calls are words filed in the database; no cut-off is given here.

Consider `OC[C@H]1NC[C@@H](O)[C@@H](O)[C@@H]1O`, for which the result in the assay on Canavalia ensiformis was Active.
Take `OC[C@H]1N[C@H](CO)[C@@H](O)[C@@H]1O`: the result in the assay on Saccharomyces cerevisiae and with Prunus dulcis was Active.
Take `OC[C@H]1NC[C@@H](O)[C@@H]1O`: the result with Saccharomyces cerevisiae and with Prunus dulcis was Active.
The term inhibition denotes the relative decrease from the control value, in per cent. A higher inhibition goes with a strong effect. With `C[C@H]1N[C@H](CO)[C@@H](O)[C@@H]1O`, the outcome (in the assay on Saccharomyces cerevisiae; with Prunus dulcis; with Aspergillus niger; in the assay with Canavalia ensiformis; in assay [3]) was inactive. The compound also had an inhibition in assay [1] of 50%. For the same compound, the outcome in assay [2] was Active.
On to `O[C@H]1[C@H]2[C@H](O)CCCN2C[C@H]1O`, for which, in the assay on Canavalia ensiformis, the result was Active.
